From ChEMBL document CHEMBL3259644, “Dibenzo[1,4,5]thiadiazepine: a hardly-known heterocyclic system with neuroprotective properties of potential usefulness in the treatment of neurodegenerative diseases” (Eur J Med Chem, 2014) come the findings set out here.

Data set [1] concerns SH-SY5Y. The data set can be described thus: Neuroprotective activity in human SH-SY5Y cells assessed as protection against rotenone-oligomycin-induced toxicity at 3 uM co-incubated with rotenone-oligomycin measured after 24 hrs by lactate dehydrogenase release assay. Format: functional. The essentials: (§1)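 Co-incubation: cells (10^5/well, serum-free DMEM) given compound together with rotenone 30 µM plus oligomycin A 10 µM for 24 h. Cell death by LDH release. Protection: basal LDH subtracted from toxin-induced release, normalized to 100%, then subtracted from 100. Mean of 4 independent experiments in triplicate.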

The subject of data set [2] is SH-SY5Y. Description: Neuroprotective activity in human SH-SY5Y cells assessed as protection against rotenone-oligomycin-induced toxicity at 3 uM preincubated for 24 hrs before rotenone-oligomycin addition measured after 24 hrs by lactate dehydrogenase release assay. Format: functional. The essentials:
(§2)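 Pre-incubation: compound given to cells (10^5/well, serum-free DMEM) for 24 h. Medium then replaced with fresh medium holding compound plus rotenone 30 µM and oligomycin A 10 µM for another 24 h. LDH release read. Protection = 100 minus normalized toxin-induced LDH release above basal. Mean of 4 independent experiments in triplicate.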

The subject of data set [3] is SH-SY5Y. The data set can be described thus: Antioxidant activity in human SH-SY5Y cells assessed as rotenone-oligomycin-induced sequestering of mitochondrial free radicals at 0.3 uM after 120 mins using DCFH-DA by fluorescence microplate reader analysis. Format: functional. The gist of the method: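 Intracellular ROS probe: cells grown to confluence, loaded with 10 µM DCFH-DA for 45 min, basal fluorescence read. Rotenone 30 µM, oligomycin A 10 µM and compound 0.3 µM then added together at t = 0. Fluorescence change read after 120 min (ex 485/em 520 nm). Trolox 0.3 µM served as positive control. Mean of 3 independent experiments.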

Data set [4] deals with SH-SY5Y. Description: Neuroprotective activity in human SH-SY5Y cells assessed as protection against rotenone-oligomycin-induced toxicity at 1 uM co-incubated with rotenone-oligomycin measured after 24 hrs by lactate dehydrogenase release assay. The format is functional. The gist of the method: as §1
Data set [5] concerns SH-SY5Y. The data set can be described thus: Inhibition of calcium channel in human SH-SY5Y cells assessed as blockade of K+-evoked cytosolic calcium increase at 3 uM after 15 mins using Fluo-4/AM by fluorescence microplate reader analysis. The format is cell-based. The gist of the method: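 Confluent cells loaded with Fluo-4/AM 4 µM for 1 h at 37 °C, washed twice in Krebs-Hepes, then 15 min at room temperature. Compound (3 µM) applied 10 min before K+ raised to 70 mM final. Triton X-100 (5%) and MnCl2 (1 mM) gave maximal and basal fluorescence. Nifedipine 3 µM as positive control. Mean of 3 experiments.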

Data set [6] relates to SH-SY5Y. Description: Neuroprotective activity in human SH-SY5Y cells assessed as protection against rotenone-oligomycin-induced toxicity at 0.3 uM preincubated for 24 hrs before rotenone-oligomycin addition measured after 24 hrs by lactate dehydrogenase release assay. Format: functional. The gist of the method: as §2
Data set [7] in a line: Permeability of the compound by PAMPA. The format is physicochemical. The following applies: read-out: permeability. The essentials: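 PAMPA-BBB: filter impregnated with porcine brain lipid in dodecane (20 mg/mL). Compound at 100 µg/mL in PBS pH 7.4:ethanol 70:30 in donor. Acceptor held PBS:ethanol 70:30. Incubated 240 min at 25 °C. Acceptor concentration read by UV-Vis at five wavelengths, in four wells, at least three runs. Mean ± SD. 10 reference drugs validated each run.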

Another data set has as its target Cholinesterase (Equus caballus, UniProt P81908). The data set can be described thus: Inhibition of horse serum BuChE using butyrylthiocholine as substrate by UV spectroscopic analysis.
Data set [8] concerns SH-SY5Y. The data set can be described thus: Neuroprotective activity in human SH-SY5Y cells assessed as protection against rotenone-oligomycin-induced toxicity at 1 uM preincubated for 24 hrs before rotenone-oligomycin addition measured after 24 hrs by lactate dehydrogenase release assay. Format: functional. The gist of the method: as §2
Data set [9] in a line: Cytotoxicity against human SH-SY5Y cells assessed as cell viability at 3 uM after 24 hrs by lactate dehydrogenase release assay. Format: cell-based. The note with it: read-out: Activity. The gist of the method: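 Cells plated at 10^5 per well at least 48 h beforehand, in serum-free DMEM, before confluence. Exposed to compound at 3 µM for 24 h. LDH released to medium measured by colorimetric kit (492/620 nm), expressed as extracellular versus total LDH.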

Data set [10] deals with SH-SY5Y. The data set can be described thus: Neuroprotective activity in human SH-SY5Y cells assessed as protection against rotenone-oligomycin-induced toxicity at 0.3 uM co-incubated with rotenone-oligomycin measured after 24 hrs by lactate dehydrogenase release assay. Format: functional. The gist of the method:
as §1

Cholinesterase, sequence (P81908 whole entry): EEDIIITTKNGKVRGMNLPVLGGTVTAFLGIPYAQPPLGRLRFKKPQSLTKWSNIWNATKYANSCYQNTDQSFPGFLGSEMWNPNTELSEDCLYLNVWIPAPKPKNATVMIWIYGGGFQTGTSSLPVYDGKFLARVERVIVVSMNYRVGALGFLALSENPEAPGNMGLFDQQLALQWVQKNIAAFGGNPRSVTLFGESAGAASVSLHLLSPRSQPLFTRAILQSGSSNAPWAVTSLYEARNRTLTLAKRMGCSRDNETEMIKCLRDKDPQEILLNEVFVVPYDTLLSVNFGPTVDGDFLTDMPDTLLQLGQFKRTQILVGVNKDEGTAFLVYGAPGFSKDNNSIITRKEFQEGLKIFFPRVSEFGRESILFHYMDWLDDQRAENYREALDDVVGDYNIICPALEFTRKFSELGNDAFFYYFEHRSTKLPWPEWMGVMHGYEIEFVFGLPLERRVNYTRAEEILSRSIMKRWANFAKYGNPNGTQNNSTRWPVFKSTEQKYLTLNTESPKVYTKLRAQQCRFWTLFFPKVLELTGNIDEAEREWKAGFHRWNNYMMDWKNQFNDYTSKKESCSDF

As for `Cc1c(C)c2c(c(C)c1O)CCC(C)(C(=O)O)O2` (stereo unspecified) [TROLOX], the values for the Activity in the data set on SH-SY5Y [1], with SH-SY5Y [2] and in the data set with SH-SY5Y [3] were 55.7%, 56.1% and 22.3%, respectively.

`O=C(CCN1CCCCC1)n1c2ccccc2sc2ccc(Cl)cc2n1C(=O)CCN1CCCCC1`: the Activity with SH-SY5Y [4] was 55.4%; with SH-SY5Y [1], 63%; in the data set with SH-SY5Y [2] it was 96.4%; in the data set on SH-SY5Y [6] it was 84.6%; in the data set on SH-SY5Y [8], 90.4%; in the data set with SH-SY5Y [3] it was 18.8%. The Activity in the data set with SH-SY5Y [10] is 53%. In the data set with SH-SY5Y [5], the inhibition – broadly, the change of the read-out against control, counted positive when it falls – worked out at 16.2%. Also, the Papp in [7] worked out at 53 nm/s. At Cholinesterase, the half-inhibitory concentration (IC50) (as a rule, the point on the concentration scale where inhibition reaches its midpoint) is over 100 µM. Besides, the viability at 24 h, 3 µM in data set [9] is 100%.

With `CC(=O)n1c2ccccc2sc2cc(Cl)ccc2n1C(C)=O`, the Activity in the data set on SH-SY5Y [4] is listed as 59.2%; in the data set on SH-SY5Y [1], 63.2%; in the data set with SH-SY5Y [2] it was 81.5%; with SH-SY5Y [6], 64.8%; in the data set with SH-SY5Y [8], 76.6%; with SH-SY5Y [3] it was 24.3%. Further, in the data set on SH-SY5Y [10], the Activity came out at 49%. In addition, the inhibition in the data set with SH-SY5Y [5] was 21.5%. Also, the Papp in data set [7] was found to be 101 nm/s. The compound further registered an IC50 at Cholinesterase of over 100 µM. In data set [9], the viability at 24 h, 3 µM turned out to be 100%.

In the case of `CC(=O)n1c2ccccc2sc2cc(C(F)(F)F)ccc2n1C(C)=O`, the Activity in the data set on SH-SY5Y [4] turned out to be 35%; in the data set with SH-SY5Y [1] it was 35.8%; with SH-SY5Y [2], 92.2%; in the data set on SH-SY5Y [6] it was 76.4%; with SH-SY5Y [8], 91.1%; in the data set with SH-SY5Y [10] it was 20.7%. In addition, in [7], the Papp came to 40 nm/s. The compound further showed a 50% inhibitory concentration (IC50) against Cholinesterase of over 100 µM. Moreover, in data set [9], the viability at 24 h, 3 µM turned out to be 100%.

As for `COc1ccc2c(c1)sc1ccccc1n(C(C)=O)n2C(C)=O`, the Activity was 50.1% with SH-SY5Y [4]; 53.8% in the data set on SH-SY5Y [1]; 95.7% with SH-SY5Y [2]; 89.7% in the data set on SH-SY5Y [6]; 97% with SH-SY5Y [8]; 21.6% in the data set with SH-SY5Y [3]. In addition, the Activity in the data set with SH-SY5Y [10] was found to be 49.9%. Besides, the inhibition with SH-SY5Y [5] is 13.1%. For the same compound, the Papp in [7] is 126 nm/s. The IC50 against Cholinesterase was over 100 µM. Also, the viability at 24 h, 3 µM in data set [9] turned out to be 100%.

`CC(=O)n1[nH]c2ccc([N+](=O)[O-])cc2sc2ccccc21`: the Activity in the data set with SH-SY5Y [4] amounted to 27.8%; in the data set with SH-SY5Y [1], 21.9%; in the data set on SH-SY5Y [2] it was 72.7%; in the data set with SH-SY5Y [6], 83.8%; in the data set on SH-SY5Y [8], 75.8%; with SH-SY5Y [10], 26.2%. Besides, the Papp in [7] turned out to be 39 nm/s. At Cholinesterase, the 50% inhibitory concentration (IC50) was over 100 µM. For the same compound, in [9], the viability at 24 h, 3 µM is 100%.

For `COC(=O)C1=C(C)NC(C)=C(C(=O)OC)C1c1ccccc1[N+](=O)[O-]`, in the data set on SH-SY5Y [5], the inhibition was 47.9%.

Take `Clc1ccc2c(c1)Sc1ccccc1N=N2`: the Activity turned out to be 31.4% with SH-SY5Y [4]; 38.8% in the data set on SH-SY5Y [1]; 84.4% in the data set on SH-SY5Y [2]; 90.3% in the data set on SH-SY5Y [6]; 90.2% in the data set on SH-SY5Y [8]; 40.5% in the data set with SH-SY5Y [10]. In addition, the Papp in data set [7] was 123 nm/s. The IC50 at Cholinesterase is over 100 µM. Also, the viability at 24 h, 3 µM in [9] stood at 100%.

As for `CN1CCN(CC(=O)n2c3ccccc3sc3ccc(Cl)cc3n2C(=O)CN2CCN(C)CC2)CC1`, the Activity with SH-SY5Y [4] turned out to be 42.6%; with SH-SY5Y [1], 35.7%; with SH-SY5Y [2] it was 97.5%; with SH-SY5Y [6], 86%; in the data set on SH-SY5Y [8], 96.4%; in the data set with SH-SY5Y [3] it was 24.3%. In addition, the Activity in the data set on SH-SY5Y [10] stood at 50.6%. Besides, in the data set on SH-SY5Y [5], the inhibition was 9.3%. Also, in data set [7], the Papp stood at 59 nm/s. The compound further displayed a half-maximal inhibitory concentration (IC50) against Cholinesterase of over 100 µM. Further, the viability at 24 h, 3 µM in [9] came out at 100%.

Regarding `O=C(CN1CCCCC1)n1c2ccccc2sc2cccc(Cl)c2n1C(=O)CN1CCCCC1`, the Activity in the data set with SH-SY5Y [4] is recorded as 38.2%; with SH-SY5Y [1] it was 35.6%; with SH-SY5Y [2] it was 83.4%; with SH-SY5Y [6] it was 90.5%; with SH-SY5Y [8], 83.9%; with SH-SY5Y [10], 43.3%. Moreover, the Papp in data set [7] was 73 nm/s. The compound further showed an IC50 against Cholinesterase of 0.9 µM. Also, the viability at 24 h, 3 µM in [9] turned out to be 100%.

Take `CN(C)CCC(=O)n1c2ccccc2sc2ccc(Cl)cc2n1C(=O)CCN(C)C`: the Activity with SH-SY5Y [4] is recorded as 20.4%; with SH-SY5Y [1] it was 15.9%; with SH-SY5Y [2], 96.1%; with SH-SY5Y [6] it was 75.9%; in the data set on SH-SY5Y [8], 92.1%; in the data set with SH-SY5Y [10], 8.1%. Further, in data set [7], the Papp came to 142 nm/s. Further, at Cholinesterase, inhibition was half-maximal at 0.7 µM (IC50). Moreover, the viability at 24 h, 3 µM in data set [9] came to 100%.

For the compound `CC(=O)n1c2ccccc2sc2ccc(Cl)cc2n1C(C)=O`, the Activity in the data set with SH-SY5Y [4] is recorded as 38.3%; with SH-SY5Y [1], 38.3%; with SH-SY5Y [2] it was 91.1%; in the data set on SH-SY5Y [6] it was 79.8%; with SH-SY5Y [8] it was 88.9%; with SH-SY5Y [10], 9.3%. For the same compound, the Papp in data set [7] turned out to be 123 nm/s. Moreover, on Cholinesterase, the IC50 was over 100 µM. Further, the viability at 24 h, 3 µM in data set [9] is 100%.

With `O=C(CCN1CCCC1)n1c2ccccc2sc2ccc(Cl)cc2n1C(=O)CCN1CCCC1`, the Activity in the data set on SH-SY5Y [4] is listed as 45.9%; in the data set with SH-SY5Y [1], 32.7%; in the data set with SH-SY5Y [2], 92.4%; with SH-SY5Y [6] it was 99.3%; in the data set on SH-SY5Y [8], 94.6%; in the data set on SH-SY5Y [10], 40.7%. Also, the Papp in data set [7] was determined as 37 nm/s. Further, on Cholinesterase, the half-maximal inhibitory concentration (IC50) is over 100 µM. Moreover, in data set [9], the viability at 24 h, 3 µM is 100%.
